Legend:
[1] = tested on: Trypanosoma brucei rhodesiense; experiment: Trypanocidal activity against Trypanosoma brucei rhodesiense Z310 after 72 hrs by Alamar blue assay; assay type: functional, organism-based; settings: Z310, 72 h
Method in brief: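 T. b. rhodesiense strain Z310 cultured at 37°C in HMI9 with 10% fetal calf serum, without G418, and exposed to compounds for 72 h. Alamar Blue viability read-out. Four replicates; EC50 ± standard deviation from curve fitting.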

HeLa = experiment: Cytotoxicity against human HeLa cells after 65 hrs by Alamar blue assay; assay type: cell-based
[2] = tested on: Trypanosoma brucei brucei; experiment: Trypanocidal activity against bloodstream form of Trypanosoma brucei brucei 427 after 72 hrs by Alamar blue assay; assay type: functional, organism-based; settings: Trypanosoma brucei, 427, 72 h
Method in brief: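 Bloodstream-form T. b. brucei strain 427 grown at 37°C in HMI9 with 10% fetal calf serum and 2.5 µg ml-1 G418, exposed to serially diluted compounds for 72 h. Viability read by Alamar Blue. Four replicates; EC50 ± standard deviation and slope factor from curve fitting.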

[3] = Selectivity index, ratio of EC50 for human HeLa cells to EC50 for bloodstream form of Trypanosoma brucei brucei 427; assay type: toxicity, cell-based; settings: read-out: Ratio EC50
Trypanosoma brucei [4] = experiment: Antitrypanosomal activity against trypomastigote form of Trypanosoma brucei; assay type: functional, organism-based
Method in brief: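 Bloodstream-form T. b. brucei strain 427 grown at 37°C in HMI9 with 10% fetal calf serum and 2.5 μg ml-1 G418; viability read by Alamar Blue after 72 h compound exposure. Four replicates, EC50 ± standard deviation and slope factor from curve fitting.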

[5] = Selectivity ratio of EC50 for bloodstream form of nifurtimox-resistant Trypanosoma brucei to EC50 for bloodstream form of wild type Trypanosoma brucei brucei 427; assay type: functional
Trypanosoma brucei [6] = experiment: Trypanocidal activity against bloodstream form of N-(4-(allyloxy)-3-(trifluoromethyl)phenyl)-5-nitrofuran-2-carboxamide-resistant Trypanosoma brucei after 72 hrs by Alamar blue assay; assay type: functional, organism-based
[7] = Selectivity ratio of EC50 for bloodstream form of N-(4-(allyloxy)-3-(trifluoromethyl)phenyl)-5-nitrofuran-2-carboxamide-resistant Trypanosoma brucei to EC50 for bloodstream form of wild type Trypanosoma brucei brucei 427; assay type: functional
Trypanosoma brucei [8] = experiment: Trypanocidal activity against bloodstream form of nifurtimox-resistant Trypanosoma brucei after 72 hrs by Alamar blue assay; assay type: functional, organism-based
[9] = tested on: Trypanosoma brucei brucei; experiment: Ratio of nifurtimox EC50 to compound EC50 for bloodstream form of wild type Trypanosoma brucei brucei 427; assay type: functional

Structure (SMILES) | EC50 (HeLa) [µM] | EC50 [2] [nM] | selectivity ratio [3] | further results
CCNC(=O)c1cc(CC)sc1NC(=O)c1ccc([N+](=O)[O-])o1 | > 20 | 147 | > 136 | EC50 [1]: 202 nM
COc1cccc(NC(=O)c2ccc([N+](=O)[O-])o2)c1 | > 20 | 58.6 | > 345 | 
COC(=O)c1ccc(NC(=O)c2ccc([N+](=O)[O-])o2)cc1 | > 20 | 680 | > 29 | 
O=C(Nc1ccccc1)c1ccc([N+](=O)[O-])o1 | > 20 | 28.1 | > 710 | 
COc1cc(NC(=O)c2ccc([N+](=O)[O-])o2)cc(C(F)(F)F)c1 | > 20 | 26.6 | > 752 | 
O=C(NNC(=O)c1ccc([N+](=O)[O-])o1)c1ccc2ccccc2c1 |  |  |  | EC50 (Trypanosoma brucei [4]): 130 nM
Cc1csc(N)c1C(N)=O | > 20 | 65100 |  | 
O=C(Nc1ccccc1)c1ccco1 | > 20 | > 20000 |  | 
COc1ccc(NC(=O)c2ccc([N+](=O)[O-])o2)cc1 | > 20 | 76.5 | > 261 | 
O=C(Nc1ccc(Cl)cc1)c1ccc([N+](=O)[O-])o1 | > 20 | 412 | > 48 | 
O=C(Nc1cc(C(F)(F)F)cc(C(F)(F)F)c1)c1ccc([N+](=O)[O-])o1 | > 10 | 128 | > 78 | 
C=CCOc1ccc(N(CC=C)C(=O)c2ccc([N+](=O)[O-])o2)cc1C(F)(F)F | > 20 | 2200 | > 9 | 
O=C(NCc1cccc(C(F)(F)F)c1)c1ccc([N+](=O)[O-])o1 | > 20 | 17.4 | > 1150 | 
N=C(N)c1ccc(OCCCCCOc2ccc(C(=N)N)cc2)cc1 [PENTAMIDINE] |  |  |  | Ratio EC50 [5]: 2; EC50 (Trypanosoma brucei [6]): 1.1 nM
O=C(Nc1cccc(C(F)(F)F)c1)c1ccc([N+](=O)[O-])o1 | > 20 | 4.69 | > 4450 | EC50 [1]: 9.4 nM
COc1ccc(NC(=O)c2ccc([N+](=O)[O-])o2)cc1C | > 20 | 38 | > 525 | 
O=C(NC1CCCCC1)c1ccc([N+](=O)[O-])o1 | > 20 | 231 | > 86 | 
CCc1cc(C(=O)OC)c(NC(=O)c2ccc([N+](=O)[O-])o2)s1 | > 20 | 21 | > 950 | 
CCCCNC(=O)c1cc(CC)sc1NC(=O)c1ccc([N+](=O)[O-])o1 | > 20 | 336 | > 60 | 
CC1CS(=O)(=O)CCN1/N=C/c1ccc([N+](=O)[O-])o1 (stereo not given) [NIFURTIMOX] | 91.2 |  | 38 | EC50 [1]: 1710 nM; Ratio EC50 [7]: 3; EC50 (Trypanosoma brucei [6]): 7300 nM
O=C(NCc1ccccn1)c1ccc([N+](=O)[O-])o1 | > 20 | 291 | > 68 | 
CCc1cc(C(N)=O)c(NC(=O)c2ccc([N+](=O)[O-])o2)s1 | > 20 | 17.3 | > 1160 | EC50 [1]: 23.1 nM
CCc1cc(C(N)=O)c(NC(=O)c2n[nH]cc2[N+](=O)[O-])s1 | > 20 | > 300000 |  | 
O=C(NCc1ccccc1)c1ccc([N+](=O)[O-])o1 | > 20 | 27.3 | > 732 | 

Structure (SMILES) | EC50 (HeLa) [µM] | EC50 [2] [nM] | selectivity ratio [3] | further results
C=CCOc1ccc(NC(=O)c2ccc([N+](=O)[O-])o2)cc1C(F)(F)F | > 20 | 2.4 | > 8330 | EC50 [1]: 2.9 nM; EC50 (Trypanosoma brucei [8]): 7.8 nM; Ratio EC50 [5]: 3; Ratio EC50 [7]: 14; EC50 (Trypanosoma brucei [6]): 29.3 nM; Ratio EC50 [9]: 1000
O=C(Nc1cccc(Br)c1)c1ccc([N+](=O)[O-])o1 | > 20 | 104 | > 192 | 
O=C(Nc1ccc(C(F)(F)F)cc1)c1ccc([N+](=O)[O-])o1 | > 20 | 126 | > 158 | EC50 [1]: 159 nM
CCc1cc(C(N)=O)c(NC(=O)c2ccccc2[N+](=O)[O-])s1 | > 20 | 26100 |  | 
CCCCc1cc(C(=O)OCC)c(NC(=O)c2ccc([N+](=O)[O-])o2)s1 | > 20 | 125 | > 160 | 
C=CCOc1ccc(NC(=O)c2ccc([N+](=O)[O-])o2)cc1 | > 20 | 7.73 | > 258 | 
O=C(Nc1ccc(O)c(C(F)(F)F)c1)c1ccc([N+](=O)[O-])o1 | > 20 | 2200 | > 9 | 
O=[N+]([O-])c1ccc(CNc2ccccc2)o1 | > 20 | 113000 |  | 
CCc1cc(C(N)=O)c(NC(=O)c2ccc([N+](=O)[O-])cc2)s1 | > 20 | > 20000 |  | 
CCOC(=O)c1cc(CC)sc1NC(=O)c1ccc([N+](=O)[O-])o1 | > 20 | 31.3 | > 640 | EC50 [1]: 44.2 nM; Ratio EC50 [9]: 100
CCc1cc(C(=O)O)c(NC(=O)c2ccc([N+](=O)[O-])o2)s1 | > 20 | 959 |  | 
O=C(Nc1ccc(O)cc1)c1ccc([N+](=O)[O-])o1 | > 20 | 394 | > 50 | 
Nc1nc(N)nc(Nc2ccc([As]3SCC(CO)S3)cc2)n1 (stereo not given) [MELARSOPROL] |  |  |  | EC50 [1]: 7.8 nM
CCc1cc(C(N)=O)c(NCc2ccc([N+](=O)[O-])o2)s1 | > 20 | 5300 | > 4 | 
CCCCOC(=O)c1cc(CC)sc1NC(=O)c1ccc([N+](=O)[O-])o1 | > 20 | 32.6 | > 625 | 
CCOC(=O)c1ccsc1NC(=O)c1ccc([N+](=O)[O-])o1 | > 20 | 72.3 | > 278 | 
CCc1cc(C(=O)NCCO)c(NC(=O)c2ccc([N+](=O)[O-])o2)s1 | > 20 | 79.6 | > 253 | 
CCc1cc(C(N)=O)c(NC(=O)c2cccc([N+](=O)[O-])c2)s1 | > 20 | 2600 | > 8 | 
COc1ccc(NC(=O)c2ccc([N+](=O)[O-])o2)cc1C(F)(F)F | > 20 | 7.8 | > 2560 | 
CCOC(=O)c1cc(CC)sc1NC(=O)c1ccco1 | > 20 | > 20000 |  | 
CCc1cc(C(N)=O)c(N)s1 | > 20 | 32600 |  | 
COC(=O)c1ccc([N+](=O)[O-])o1 | > 20 | 67000 |  | 
O=C(Nc1cccs1)c1ccc([N+](=O)[O-])o1 | > 20 | 62.6 | > 322 | 
